Measurements reported in ChEMBL document CHEMBL4673205, “Structure-Based Design of a Covalent Inhibitor of the SET Domain-Containing Protein 8 (SETD8) Lysine Methyltransferase” (J Med Chem, 2016).
pIC50: −log10 of the molar value. Activity calls are given as the source filed them. No cut-off for these calls is given here.

Legend:
[1] = Efflux ratio of compound; type: ADME; conditions: not told
[2] = biological target: T1, N-lysine methyltransferase KMT5A (Homo sapiens) (UniProt Q9NQR1); assay: (§1) Inhibition of wild type SETD8 catalytic domain (unknown origin) (234 to 380 residues) expressed in Escherichia coli assessed as compound-adduct dimer formation by measuring residual activity at 20 to 200 uM using varying levels of biotinylated H4 (1 to 24) peptide substrate measured after 1 hr in presence of [3H-SAM] by scintillation counting assay; conditions: dose 20-200 µM
T1 sequence (whole entry): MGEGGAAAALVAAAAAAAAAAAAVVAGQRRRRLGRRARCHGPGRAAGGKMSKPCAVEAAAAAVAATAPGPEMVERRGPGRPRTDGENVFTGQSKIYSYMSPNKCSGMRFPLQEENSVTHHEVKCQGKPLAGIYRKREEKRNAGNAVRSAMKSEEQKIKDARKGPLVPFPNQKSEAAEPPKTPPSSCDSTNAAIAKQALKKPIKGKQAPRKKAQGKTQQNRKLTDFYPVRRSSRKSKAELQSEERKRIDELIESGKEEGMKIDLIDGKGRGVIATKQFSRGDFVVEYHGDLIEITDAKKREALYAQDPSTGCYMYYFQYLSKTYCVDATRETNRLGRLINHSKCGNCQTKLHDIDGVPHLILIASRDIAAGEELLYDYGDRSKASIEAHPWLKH
Outline: (§2)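 The adduct was purified by gel filtration, giving monomer and dimer fractions that interconvert after a short time. Each fraction was tested in the enzymatic assay, and residual activity was expressed relative to wild-type SETD8.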

Homo sapiens [3] = species on record: Homo sapiens; assay: Binding affinity to human recombinant N-terminal His-tagged SETD8 C311S mutant (234 to 380 residues) expressed in Escherichia coli assessed as covalent adduct formation at 20 to 200 uM incubated for 3 hrs by LC-MSD-TOF analysis; conditions: dose 20-200 µM
[4] = biological target: T1, N-lysine methyltransferase KMT5A (Homo sapiens); assay: as §1, with “monomer” for “dimer”; conditions: dose 20-200 µM; outline: as §2
Homo sapiens [5] = species on record: Homo sapiens; assay: Binding affinity to human recombinant N-terminal His-tagged SETD8 C343S mutant (234 to 380 residues) expressed in Escherichia coli assessed as covalent adduct formation at 20 to 200 uM incubated for 3 hrs by LC-MSD-TOF analysis; conditions: dose 20-200 µM
[6] = biological target: T1, N-lysine methyltransferase KMT5A (Homo sapiens); assay: Inhibition of SETD8 in human HeLa cells assessed as reduction in monomethylation of H4K20 up to 10 uM; type: cell-based; conditions: dose microM <=10
[7] = biological target: N-lysine methyltransferase SMYD2 (Homo sapiens) (UniProt Q9NRG4); assay: Binding affinity to SMYD2 (unknown origin) by mass-spectrometric analysis
Sequence of N-lysine methyltransferase SMYD2 (Homo sapiens) (Q9NRG4 whole entry, the tested form may be a part): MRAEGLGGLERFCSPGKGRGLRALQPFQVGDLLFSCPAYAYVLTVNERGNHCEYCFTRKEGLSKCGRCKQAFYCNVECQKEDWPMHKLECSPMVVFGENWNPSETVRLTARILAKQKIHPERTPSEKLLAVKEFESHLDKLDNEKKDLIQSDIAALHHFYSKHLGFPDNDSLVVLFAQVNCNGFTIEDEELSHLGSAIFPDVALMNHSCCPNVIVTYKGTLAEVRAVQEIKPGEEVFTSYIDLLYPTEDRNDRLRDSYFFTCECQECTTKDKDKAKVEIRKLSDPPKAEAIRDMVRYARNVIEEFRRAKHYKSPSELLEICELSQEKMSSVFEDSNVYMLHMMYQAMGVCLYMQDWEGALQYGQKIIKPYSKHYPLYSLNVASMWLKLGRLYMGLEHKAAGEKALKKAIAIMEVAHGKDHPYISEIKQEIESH

[8] = biological target: T2, N-lysine methyltransferase KMT5A (Homo sapiens, UniProt Q9NQR1); assay: Inhibition of recombinant SETD8 catalytic domain (unknown origin) (232 to 393 residues) expressed in Escherichia coli assessed as reduction in incorporation of [3H]-labeled methyl group into biotinylated H4 (1 to 24) peptide measured after 1 hr using [3H-SAM] by scintillation proximity assay
T2 sequence (Q9NQR1 whole entry): T1 sequence (whole entry)

[9] = biological target: T1, N-lysine methyltransferase KMT5A (Homo sapiens); assay: Binding affinity to wild type SETD8 catalytic domain (unknown origin) (234 to 380 residues) expressed in Escherichia coli assessed as covalent adduct formation at 20 to 200 uM incubated for 3 hrs by LC-MSD-TOF analysis; conditions: dose 20-200 µM
[10] = biological target: Histone-lysine N-methyltransferase EZH2 (Homo sapiens) (UniProt Q15910); assay: Binding affinity to PRC2 (unknown origin) by mass-spectrometric analysis
Sequence of Histone-lysine N-methyltransferase EZH2 (Homo sapiens) (Q15910 whole entry, looked up, the tested form may be a part): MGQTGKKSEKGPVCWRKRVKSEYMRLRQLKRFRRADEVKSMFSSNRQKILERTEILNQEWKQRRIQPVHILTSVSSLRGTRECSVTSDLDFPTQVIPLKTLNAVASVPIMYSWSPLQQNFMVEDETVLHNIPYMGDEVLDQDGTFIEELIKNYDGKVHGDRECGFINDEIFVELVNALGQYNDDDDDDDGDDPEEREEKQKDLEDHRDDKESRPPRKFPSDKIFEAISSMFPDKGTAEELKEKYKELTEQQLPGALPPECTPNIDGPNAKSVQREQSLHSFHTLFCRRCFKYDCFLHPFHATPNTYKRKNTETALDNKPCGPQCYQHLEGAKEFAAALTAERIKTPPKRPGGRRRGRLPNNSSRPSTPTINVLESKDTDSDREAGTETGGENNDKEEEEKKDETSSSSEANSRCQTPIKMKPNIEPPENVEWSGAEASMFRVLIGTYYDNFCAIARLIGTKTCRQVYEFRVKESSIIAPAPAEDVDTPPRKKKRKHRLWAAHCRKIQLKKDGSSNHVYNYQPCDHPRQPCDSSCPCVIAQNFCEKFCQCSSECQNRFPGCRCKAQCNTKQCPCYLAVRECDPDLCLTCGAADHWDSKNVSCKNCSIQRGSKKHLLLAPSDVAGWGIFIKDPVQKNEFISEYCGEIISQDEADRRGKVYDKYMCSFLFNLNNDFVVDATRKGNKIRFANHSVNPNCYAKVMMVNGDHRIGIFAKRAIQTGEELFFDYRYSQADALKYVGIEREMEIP

[11] = biological target: T2, N-lysine methyltransferase KMT5A; assay: Inhibition of recombinant SETD8 catalytic domain (unknown origin) (232 to 393 residues) expressed in Escherichia coli assessed as reduction in incorporation of [3H]-labeled methyl group into biotinylated H4 (1 to 24) peptide measured after 5 hrs using [3H-SAM] by scintillation proximity assay
Outline: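 SETD8 catalytic domain (residues 232–393) was expressed in E. coli and purified. Compound was preincubated with the enzyme for a set time (1 h or 5 h) before a scintillation proximity methylation assay. IC50 was taken from a fitted concentration–response curve.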

[12] = biological target: T3, Histone-lysine N-methyltransferase SMYD3 (Homo sapiens) (UniProt Q9H7B4); assay: Binding affinity to SMYD3 (unknown origin) by mass-spectrometric analysis
T3 sequence (whole entry): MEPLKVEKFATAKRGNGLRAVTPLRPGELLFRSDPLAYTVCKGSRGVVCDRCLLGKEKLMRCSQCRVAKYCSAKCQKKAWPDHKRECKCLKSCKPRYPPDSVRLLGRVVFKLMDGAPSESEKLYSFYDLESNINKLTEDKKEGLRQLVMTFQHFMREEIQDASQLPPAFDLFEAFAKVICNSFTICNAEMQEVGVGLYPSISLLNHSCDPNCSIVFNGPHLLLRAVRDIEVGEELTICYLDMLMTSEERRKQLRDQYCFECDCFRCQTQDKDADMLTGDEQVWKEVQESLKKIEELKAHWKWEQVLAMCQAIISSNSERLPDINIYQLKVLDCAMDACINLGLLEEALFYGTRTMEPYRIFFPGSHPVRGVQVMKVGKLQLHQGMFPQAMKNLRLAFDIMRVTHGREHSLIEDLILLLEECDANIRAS

[13] = biological target: T1, N-lysine methyltransferase KMT5A (Homo sapiens); assay: Binding affinity to wild type SETD8 catalytic domain (unknown origin) (234 to 380 residues) expressed in Escherichia coli assessed as covalent adduct formation at 20 to 200 uM incubated for 3 hrs in presence of GSH by LC-MSD-TOF analysis; conditions: dose 20-200 µM
[14] = Permeability of compound; type: ADME; conditions: not told; read-out: permeability

Row | efflux ratio [1] | Activity [2] [%] | Activity (Homo sapiens [3]) | Activity [4] [%] | Activity (Homo sapiens [5]) | inhibition [6] | Activity [7] | pIC50 [8] | Activity [9] | Activity [10] | pIC50 [11] | Activity [12] | Activity [13] | Papp [14] [×10⁻⁶ cm/s] | Structure (SMILES)
1 | 137 | 10 | inactive | 10 | Active | inactive | inactive | 5.16 | Active | inactive | 6.09 | inactive | Active | 0.44 | C=CC(=O)NCCCNc1nc(N2CCCC2)nc2cc(OC)c(OC)cc12
2 |  |  |  |  |  |  |  | < 3.70 | inactive |  |  |  |  |  | C=CC(=O)NCCCN(C)c1nc(N2CCCC2)nc2cc(OC)c(OC)cc12
